ChEMBL document CHEMBL1795318, “Development of tetrahydroisoquinoline-based hydroxamic acid derivatives: potent histone deacetylase inhibitors with marked in vitro and in vivo antitumor activities” (J Med Chem, 2011)
Active and inactive are the calls of the source. No cut-off for these calls is given here.

Experiments:
MDA-MB-231 [1] = assay: Antitumor activity against human MDA-MB-231 cells xenografted in athymic nude mouse assessed as tumor growth delay at 90 mg/kg, ip qd for 21 days; assay type: functional, organism-based; design: dose 90 mg/kg
Mus musculus [2] = assay: Toxicity in human MDA-MB-231 cells xenografted athymic nude mouse assessed as signs of toxicity at 90 mg/kg, ip qd for 21 days; assay type: organism-based; design: dose 90 mg/kg, route intraperitoneal; conditions: in vivo, 504 h
Mus musculus [3] = assay: Toxicity in human MDA-MB-231 cells xenografted athymic nude mouse assessed as change in body weight at 90 mg/kg, ip qd for 21 days; assay type: organism-based; design: dose 90 mg/kg, route intraperitoneal; conditions: in vivo, 504 h
A549 = assay: Cytotoxicity against human A549 cells after 48 hrs by MTT assay; assay type: functional, cell-based; conditions: A549, 48 h
How it was run: (§1)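 Cells kept in RPMI1640 with 10% FBS, 37 °C, 5% CO₂; seeded day before dosing, grown ≥4 h, treated with a concentration series for 48 h. MTT 0.5% solution added, 4 h further; formazan dissolved in DMSO 15 min, absorbance at 570 nm. Mean of three experiments.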

Histone deacetylase 8 = target: T1, Histone deacetylase 8 (Homo sapiens, UniProt Q9BY41); assay: Inhibition of HDAC8 after 30 mins by fluorescence microplate reader
T1 sequence (Q9BY41 whole entry): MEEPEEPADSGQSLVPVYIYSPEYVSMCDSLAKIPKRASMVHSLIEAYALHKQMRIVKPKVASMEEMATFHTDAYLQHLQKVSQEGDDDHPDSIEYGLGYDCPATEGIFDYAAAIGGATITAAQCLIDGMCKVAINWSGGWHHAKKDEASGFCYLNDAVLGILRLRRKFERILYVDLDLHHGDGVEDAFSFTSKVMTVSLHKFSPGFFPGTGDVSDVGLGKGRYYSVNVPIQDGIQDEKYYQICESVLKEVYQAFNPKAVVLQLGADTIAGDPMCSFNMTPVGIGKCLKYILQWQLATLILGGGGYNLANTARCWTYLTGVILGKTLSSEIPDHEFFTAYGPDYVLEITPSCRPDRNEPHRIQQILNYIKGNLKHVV
How it was run: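 HDAC8 mixed with compound at various concentrations, fluorogenic substrate added, 37 °C for 30 min; stopped with developer containing trypsin and TSA. Fluorescence read after 20 min (ex 390/em 460 nm); inhibition relative to control wells, IC50 by regression of concentration/inhibition data; mean ± SD of at least three determinations.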

[4] = Cytotoxicity against human fibroblasts after 48 hrs by MTT assay; assay type: cell-based; conditions: fibroblast; how it was run: as §1
MDA-MB-231 [5] = assay: Antitumor activity against human MDA-MB-231 cells xenografted in athymic nude mouse assessed as tumor growth inhibition at 90 mg/kg, ip qd for 21 days; assay type: functional; conditions: route intraperitoneal
HL-60 = assay: Cytotoxicity against human HL60 cells after 48 hrs by MTT assay; assay type: functional, cell-based; conditions: HL-60, 48 h
[6] = target: T2, Protein deacetylase HDAC6 (Homo sapiens, UniProt Q9UBN7); assay: Inhibition of HDAC6 in human HeLa cell nuclear extract after 30 mins by fluorescence microplate reader
T2 sequence (Q9UBN7 whole entry): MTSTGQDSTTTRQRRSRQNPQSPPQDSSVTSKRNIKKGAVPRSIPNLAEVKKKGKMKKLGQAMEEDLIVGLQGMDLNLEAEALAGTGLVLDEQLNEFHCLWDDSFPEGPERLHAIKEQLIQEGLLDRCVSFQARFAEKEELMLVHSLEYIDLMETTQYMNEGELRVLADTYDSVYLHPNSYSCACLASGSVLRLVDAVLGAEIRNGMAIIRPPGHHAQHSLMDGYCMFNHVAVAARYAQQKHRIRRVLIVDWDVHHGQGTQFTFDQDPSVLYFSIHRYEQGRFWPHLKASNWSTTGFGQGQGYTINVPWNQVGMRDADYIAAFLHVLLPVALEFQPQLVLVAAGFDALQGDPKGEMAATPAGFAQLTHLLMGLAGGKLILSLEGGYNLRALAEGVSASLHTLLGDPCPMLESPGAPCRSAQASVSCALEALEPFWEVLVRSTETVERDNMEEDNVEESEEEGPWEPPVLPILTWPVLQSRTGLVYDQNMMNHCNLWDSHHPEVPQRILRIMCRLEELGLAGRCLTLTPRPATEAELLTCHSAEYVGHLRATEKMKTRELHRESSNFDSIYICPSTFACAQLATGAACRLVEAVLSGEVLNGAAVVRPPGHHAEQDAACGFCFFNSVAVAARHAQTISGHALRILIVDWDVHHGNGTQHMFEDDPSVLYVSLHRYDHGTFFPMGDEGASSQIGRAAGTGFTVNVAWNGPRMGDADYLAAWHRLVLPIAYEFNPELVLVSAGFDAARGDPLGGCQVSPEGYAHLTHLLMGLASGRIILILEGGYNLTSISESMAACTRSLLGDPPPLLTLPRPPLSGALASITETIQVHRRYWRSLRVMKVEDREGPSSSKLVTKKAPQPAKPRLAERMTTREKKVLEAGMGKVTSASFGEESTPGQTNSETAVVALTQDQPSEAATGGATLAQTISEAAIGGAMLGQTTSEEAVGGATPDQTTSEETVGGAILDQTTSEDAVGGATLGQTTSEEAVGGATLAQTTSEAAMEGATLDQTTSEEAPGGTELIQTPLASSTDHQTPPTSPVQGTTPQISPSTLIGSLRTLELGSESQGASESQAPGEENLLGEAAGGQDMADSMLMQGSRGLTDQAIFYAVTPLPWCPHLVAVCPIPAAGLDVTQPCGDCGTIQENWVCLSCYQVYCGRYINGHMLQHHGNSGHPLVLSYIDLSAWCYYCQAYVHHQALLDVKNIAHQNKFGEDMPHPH

NB-4 = assay: Cytotoxicity against human NB4 cells after 48 hrs by MTT assay; assay type: functional, cell-based; conditions: NB-4, 48 h
MDA-MB-231 [7] = assay: Cell cycle arrest in human MDA-MB-231 cells assessed as accumulation at G1 phase at 0.5 uM after 48 hrs by flow cytometry analysis; assay type: functional, cell-based
HeLa = assay: Cytotoxicity against human HeLa cells after 48 hrs by MTT assay; assay type: functional, cell-based
Histone deacetylase = assay: Inhibition of HDAC in human HeLa cell nuclear extract after 30 mins by fluorescence microplate reader; assay type: protein assay
MDA-MB-231 [8] = assay: Cell cycle arrest in human MDA-MB-231 cells assessed as accumulation at G2 phase at 2 to 5 uM after 48 hrs by flow cytometry analysis; assay type: functional, cell-based
K562 = assay: Cytotoxicity against human K562 cells after 48 hrs by MTT assay; assay type: functional, cell-based; conditions: K562, 48 h
MDA-MB-231 [9] = assay: Cytotoxicity against human MDA-MB-231 cells after 48 hrs by MTT assay; assay type: functional, cell-based; conditions: MDA-MB-231, 48 h
[10] = Cytotoxicity against human ES2 cells after 48 hrs by MTT assay; assay type: functional, cell-based; conditions: ES-2, 48 h

Compound: O=C(CCCCCCC(=O)Nc1ccccc1)NO [VORINOSTAT]
- Activity (MDA-MB-231 [1]): Active
- Activity (Mus musculus [2]): Non-toxic
- Activity (Mus musculus [3]): Non-toxic
- IC50 (A549): 740 nM

Compound: CC[C@H](C)[C@H](NC(=O)OC(C)(C)C)C(=O)N1Cc2cc(OCC(=O)NO)ccc2C[C@H]1C(=O)Nc1ccc(OC)cc1
- Activity (MDA-MB-231 [1]): Active
- IC50 (Histone deacetylase 8): 139 nM
- Activity (Mus musculus [2]): Non-toxic
- Activity [4]: Toxic
- T/C (MDA-MB-231 [5]): 63%
- IC50 (HL-60): 47600 nM
- IC50 [6]: 47 nM
- IC50 (NB-4): 1500 nM
- Activity (MDA-MB-231 [7]): Active
- IC50 (HeLa): 37100 nM
- IC50 (Histone deacetylase): 58 nM
- Activity (MDA-MB-231 [8]): Active
- IC50 (K562): 1470 nM
- IC50 (MDA-MB-231 [9]): 790 nM
- Activity (Mus musculus [3]): Non-toxic
- IC50 [10]: 5000 nM
- IC50 (A549): 940 nM
